Structures are written as SMILES.

Experiment [1] has as its target T1, DNA topoisomerase 1 (Homo sapiens) (UniProt P11387).
T1 sequence (whole entry): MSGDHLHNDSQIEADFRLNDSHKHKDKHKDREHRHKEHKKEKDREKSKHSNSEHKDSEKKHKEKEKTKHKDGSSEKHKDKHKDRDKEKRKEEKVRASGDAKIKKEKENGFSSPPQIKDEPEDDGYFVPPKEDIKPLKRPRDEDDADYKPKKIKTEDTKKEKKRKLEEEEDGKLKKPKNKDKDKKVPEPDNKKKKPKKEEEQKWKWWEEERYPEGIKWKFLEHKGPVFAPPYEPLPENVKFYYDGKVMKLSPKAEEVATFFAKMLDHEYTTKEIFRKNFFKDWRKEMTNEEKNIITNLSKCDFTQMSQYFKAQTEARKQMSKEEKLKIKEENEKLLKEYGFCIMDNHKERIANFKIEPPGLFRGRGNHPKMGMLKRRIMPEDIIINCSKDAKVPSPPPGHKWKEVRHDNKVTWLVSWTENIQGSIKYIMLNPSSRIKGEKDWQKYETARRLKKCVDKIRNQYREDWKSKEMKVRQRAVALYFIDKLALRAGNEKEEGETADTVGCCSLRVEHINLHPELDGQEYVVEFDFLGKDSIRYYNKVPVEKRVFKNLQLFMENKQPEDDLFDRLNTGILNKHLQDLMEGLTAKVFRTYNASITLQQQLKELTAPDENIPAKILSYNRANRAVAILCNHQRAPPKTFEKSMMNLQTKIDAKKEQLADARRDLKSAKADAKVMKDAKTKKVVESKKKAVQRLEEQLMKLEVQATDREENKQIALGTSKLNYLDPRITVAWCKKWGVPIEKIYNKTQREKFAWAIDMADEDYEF
Kind of experiment: Inhibition of recombinant human TOP1 mediated DNA cleavage after 20 mins by gel electrophoresis relative to camptothecin. Details: concentration or dose not given beside the values. The essentials: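 117-bp oligonucleotide containing Top1 cleavage sites, 3'-end labeled with [α-32P]-dGTP by Klenow fill-in. About 2 nM substrate incubated with recombinant Top1 and various compound concentrations for 20 min at 25 °C in 10 mM Tris-HCl pH 7.5, 50 mM KCl, 5 mM MgCl2, 0.1 mM EDTA, 15 μg/mL BSA. Stopped with 0.5% SDS, run on 20% denaturing PAGE, phosphorimaged.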

Another experiment relates to HOP-62. The experiment in a line: Antiproliferative activity against human HOP62 cells by SRB assay. In kind it is functional. In short, it runs like this: (§1)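 NCI 60-cell-line human tumor panel. Compounds first screened at one dose of 10^-5 M. Selected compounds then tested at five concentrations from 10^-8 to 10^-4 M. GI50 is the concentration giving 50% growth inhibition. GI50 values outside the tested range are assigned 10^-8 M or 10^-4 M.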
For orientation: The SRB assay estimates cell density from bound dye.

A further experiment concerns HCT-116. The experiment in a line: Antiproliferative activity against human HCT116 cells by SRB assay. Type of experiment: functional. The essentials:
as §1

The next experiment concerns SF-539. The experiment in a line: Antiproliferative activity against human SF539 cells by SRB assay. Type of experiment: functional. The essentials: as §1
The subject of another experiment is UACC-62. The experiment in a line: Antiproliferative activity against human UACC62 cells by SRB assay. Type of experiment: functional. The essentials: as §1
A further experiment relates to OVCAR-3. Kind of experiment: Antiproliferative activity against human OVCAR3 cells by SRB assay. Type of experiment: functional. The essentials:
as §1

For another experiment, the system named is SN12C. The experiment in a line: Antiproliferative activity against human SN12C cells by SRB assay. Type of experiment: functional. The essentials: as §1
For another experiment, the system named is DU-145. Kind of experiment: Antiproliferative activity against human DU145 cells by SRB assay. In kind it is functional. The essentials: as §1
The test system of another experiment is MCF7. The experiment in a line: Antiproliferative activity against human MCF7 cells by SRB assay. In kind it is functional. In short, it runs like this:
as §1

Take `CC(O)Cn1c2c(c3ccccc3c1=O)C(=O)c1ccccc1-2` (racemic): the inhibition (in general, how much of the control response was suppressed) in experiment [1] was 20%. Besides, the GI50 (in general, the concentration giving 50% growth inhibition) in the experiment on HOP-62 came to 3.46 µM; in the experiment on HCT-116, 5.75 µM; in the experiment with SF-539 it was 6.76 µM; with UACC-62 it was 6.16 µM; in the experiment with OVCAR-3, 16.2 µM; in the experiment with SN12C it was 3.98 µM. For the same compound, the figures for the GI50 in the experiment with DU-145 and with MCF7 were 4.36 µM and 3.8 µM, respectively.

The values are drawn from ChEMBL document CHEMBL1821653, “Alcohol-, diol-, and carbohydrate-substituted indenoisoquinolines as topoisomerase I inhibitors: investigating the relationships involving stereochemistry, hydrogen bonding, and biological activity” (2011).
